# Assay outcomes (PubChem)
# Myeloid diff MLP: promotes myeloid progenitor differentiation; ER-HoxA9 myeloid progenitors, lysozyme-GFP differentiation, flow cytometry; calls only at 10 µM; actives 1% (n = 360,000); AID 624256;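 active means normalized GFP-positive differentiation at or above the plate's own cutoff, the solvent-only control mean plus 3 SD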;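 further: cells exposed to compound for four days before flow analysis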
# Vif imaging: HIV Vif inhibition; inhibition, % at 7.49 µM; actives 0.35% (n = 340,000); HEK293T cells, Vif self-association by quenched fluorescence, imaging, 24 h; AID 602346; in the data active means inhibition above about 50%, passing the limit was not always enough
# T cell HTS: modulates CD8 T cell binding to vesicles | 2C CD8+ T cell-vesicle binding, flow cytometry; hits give low values | response (vesicle binding), % at 7 µM | actives 0.068% (n = 330,000) | AID 2052;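 active means response, share of CD8 T cells binding vesicles, and their 90th percentile fluorescence all below set limits, cut at about 80% in these data, passing the limit was not always enough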;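 further: values below 100% mean blocked vesicle binding to the CD8+ T cells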
#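 Material: 2C TCR transgenic mouse naive CD8+ T cells, MACS-purified. Also added: QL9-charged Drosophila Ld/ICAM-1/B7-1 vesicles. Timing: binding 1.5 h at 37 °C. Measured by: high-throughput flow cytometry with anti-B7-1 and anti-CD8 staining. Read-out: percent CD8+ FL2 mean versus row control. Controls: Unloaded micro-vesicles (low), QL9 vesicles with 0.7% DMSO (high).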
# DSG3 Ab inh: blocks pemphigus antibody binding to human desmoglein-3; P32926; DSG3-coupled beads, scFv-anti-DSG3-GFP binding, flow cytometry; hits give low values; binding (percent of control), % at 10 µM; actives 0.48% (n = 310,000);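 active means binding more than 3 SD below its plate's average and above zero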;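 further: hits lower antibody fragment binding to DSG3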
# Myeloid diff: compounds promoting myeloid differentiation; shares compounds with Myeloid diff MLP; ER-HoxA9 myeloid progenitors, GFP/Mac1 double-positive flow; calls only; actives 2% (n = 2,300);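 active means share of green or green-and-red cells above 9 and 9% in run 1 or 4 and 3% in run 2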
# GFP autofluor: flagged as fluorescent in myeloid differentiation counter-screen. shares compounds with Myeloid diff MLP. actives 7.4% (n = 2,300). ER-HoxA9 myeloid progenitors, no estrogen, GFP autofluorescence flow cytometry; vehicle wells 0%, positive control 100%. AID 651707. fluorescence response, % (concentration not given with the values);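 active means over 5% cells positive for green fluorescent reporter, or over 2% positive for both it and APC stain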
# Hits are given with their value; i = inactive; ? = inconclusive; nt = no result shown; + = active, no number. Only some compounds are listed: those with a hit (about 1.7% of all), similar ones and a draw of the others.
SMILES,Myeloid diff MLP,Vif imaging,T cell HTS,DSG3 Ab inh,Myeloid diff,GFP autofluor
Cc1cc(N2CCN(c3nc4ccccc4s3)CC2)n2ncnc2n1,i,i,i,i,i,i
Cc1cc(OCC(=O)OCC(=O)c2ccc[nH]2)ccc1Cl,i,i,nt,i,nt,nt
Cc1ccc(-c2nc3ccccc3s2)cc1NC(=S)NC(=O)c1ccccc1,i,i,i,i,nt,nt
COc1ccc(NC(=S)NCC(c2ccco2)N2CCCC2)cc1 (configuration not stated),i,i,i,i,nt,nt
CCCCC(O)(CCCC)C(=O)N/N=C(\C)c1ccc(Cl)cc1,i,i,i,i,i,i
CO[C@H]1CN(C)C(=O)c2ccc(NC(=O)c3ccc4c(c3)OCO4)cc2OC[C@H](C)N(CC2CC2)C[C@@H]1C,i,nt,nt,nt,nt,nt
O=[N+]([O-])c1cccc(/C=C/c2nc(C=Nc3ccc4ccccc4c3)c(O)o2)c1,+,i,i,i,i,5.7
CCOc1ccc(NC(=S)N2c3ccccc3CC2C)cc1 (configuration not stated),i,i,i,i,i,i
COc1ccc(C2=Nc3ccccc3N(C(=O)c3ccc(C(F)(F)F)cc3)C2C(=O)Nc2c(C)cccc2C)cc1 (configuration not stated),i,nt,nt,nt,i,i
CC(=O)OC[C@@H]1CN(Cc2ccccc2)C[C@H](n2cnc3c(NC4CC4)ncnc32)O1,i,i,nt,nt,nt,nt
C(#Cc1ccccc1)C[N+]1(CC#Cc2ccccc2)CCCC1,?,i,i,i,nt,nt
CC(=O)Nc1cccc(-c2ccnc3c2CC(C)(C(=O)NCc2ccc(N(C)C)cc2)O3)c1 (configuration not stated),+,i,nt,nt,i,i
FC(F)(F)c1ccccc1Cc1c(-c2ccc(Cl)cc2)nc2ccc(Br)cn12,i,nt,nt,nt,nt,nt
Cc1ccc(S(=O)(=O)N(C)C[C@@H]2OCc3cn(nn3)CCCC(=O)N([C@@H](C)CO)C[C@H]2C)cc1,i,i,nt,i,i,i
COc1ccc(Cl)cc1NC(=O)C1CSC(c2ccncc2)=N1 (configuration not stated),+,i,i,i,i,i
CCNC(=O)C1CCCN(C(=O)c2cccc(C#N)c2)CC1 (configuration not stated),i,i,nt,nt,nt,nt
CCOC(=O)N1CCN(C(=O)CSc2nc(=O)n3ccccc3n2)CC1,i,i,i,i,nt,nt
CNc1[nH]c(=O)[nH]c(=O)c1N=Nc1cc(Cl)ccc1Cl,i,i,i,i,nt,nt
CC1CCN(Cc2ccc(-c3nnn(CC(=O)Nc4ccccc4Cl)n3)cc2)CC1,+,i,i,i,i,i
O=C(O)c1ccc(-n2cccc2/C=C2/NC(=O)N(c3ccccc3)C2=O)cc1,i,i,i,i,nt,nt
Cc1csc(SCC(=O)Nc2sc3c(c2C#N)CCC3)n1,i,i,i,i,i,i
O=S(=O)(N/N=C\C=C\c1ccccc1)c1ccc(Cl)cc1,i,nt,i,i,i,i
CC1=Nc2cc(C(=O)N3CCCC3)ccc2Sc2c(C)ccc(C)c21,?,i,i,i,nt,nt
CCc1nc2c(OCC3CCCCC3)cccn2c1N(C)C(=O)c1ccccc1F,i,i,nt,nt,nt,nt
O=C(O)CCC1(C(=O)O)OCCc2ccccc21 (configuration not stated),i,i,i,i,i,i
SMILES,Myeloid diff MLP,Vif imaging,T cell HTS,DSG3 Ab inh,Myeloid diff,GFP autofluor
N#C/C(=C\c1ccc(/C=C(/C#N)c2nn(CCO)c(N)c2C#N)cc1)c1nn(CCO)c(N)c1C#N,i,i,i,85.9,i,i
CCCCn1nnc(NC(=O)c2sc3cc(Cl)ccc3c2Cl)n1,i,i,i,i,nt,nt
CC(C)N1CCN(S(=O)(=O)c2ccccc2)c2ccccc21,i,i,nt,i,nt,nt
O=C(CN1C(=O)S/C(=C\C=C\c2ccccc2)C1=O)Nc1ccccc1C(=O)O,i,i,i,i,nt,nt
CCc1c(C)nc2ncnn2c1Nc1ccccc1C,i,i,i,i,nt,nt
COc1cc(-c2cc(NC=O)c3ncc(-c4ccccc4)n3c2)cc(OC)c1OC,i,i,nt,nt,nt,nt
Cc1cc(C)n2c(=O)c3ccc(Cl)cc3nc2c1C#N,i,i,i,i,nt,nt
CC(c1nc2ccccc2c(=O)[nH]1)N1CCN(S(=O)(=O)c2ccc(F)c(Cl)c2)CC1 (configuration not stated),i,i,nt,i,nt,nt
Cc1cc(Br)cn2c(Cc3ccsc3)c(-c3ccco3)nc12,i,nt,nt,nt,nt,nt
